Measured values of several laboratories.
Lines come from different studies, so protocols differ.
Target: Casein kinase I isoform gamma-3 (CSNK1G3, Homo sapiens, UniProt Q9Y6M4)

The inhibition of COc1cc(Nc2ncc(F)c(Nc3ccc4c(n3)NC(=O)C(C)(C)O4)n2)cc(OC)c1OC is reported as 0% (binding; competition with immobilised ligand; 10 µM).
COc1ncccc1-c1cnn2ccc(N3CCN(C(=O)OC(C)C)CC3)nc12 has a remaining binding of 92% (binding; competition with immobilised ligand; 1 µM).
The remaining binding of Cn1cncc1[C@@](O)(COc1ccc(C#N)cc1-c1ccc(OC(F)(F)F)cc1)c1ccc(C#N)cc1 is reported as 100% (cell-free assay; competition with immobilised ligand; 1 µM).
With Cn1cc(-c2cccc(N3CCc4c(sc5c4CC(C)(C)C5)C3=O)c2CO)cc(Nc2ccncn2)c1=O the inhibition was -1% (enzyme activity; inhibitor; 1 µM).
With O=c1[nH]c2ccccc2n1C1CCN(Cc2ccc(-c3[nH]c4cc5ncnc5cc4nc3-c3ccccc3)cc2)CC1 the remaining signal was 96.5% (cell-free assay; 0.5 µM).
N#CC1(c2ccccn2)CCN(Cc2cc(C(=O)O)c(=O)n3ccccc23)CC1 has a remaining binding of 93% (cell-free assay; competition with immobilised ligand; 1 µM).
With Cn1cc(-c2cc(F)cc(N3CCn4c(cc5c4CCCC5)C3=O)c2CO)cc(Nc2ccc(N3CCN(C4COC4)CC3)cn2)c1=O the inhibition was 7% (enzyme activity; inhibitor; 0.1 µM).
The remaining activity of CC(C)(C)c1cc(C=C(C#N)C#N)cc(Br)c1O is reported as 85.8% (enzyme activity; inhibitor; 0.5 µM).
Cc1nn(C)cc1-c1nc2c(N3CCN(Cc4ccc(Cl)cc4)CC3)c(Cl)cnc2[nH]1 gave a remaining binding of 100% (binding; competition with immobilised ligand; 1 µM).
